{
  "source": "paper PMC10712300",
  "about": "(Protein and peptide letters, 2021)",
  "key": {"[1]": {"assay": "AFM / amyloid fibril formation of an IAPP peptide by itself", "type": "physicochemical", "settings": "37 μM hIAPP alone, 20 mM tris pH 7.40, 37°C, 40 min shaking, deposited onto mica", "summary_of_the_method": "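HFIP stocks of peptide (0.125 mg/mL) were sonicated 10 min and held at −80°C. HFIP was removed under vacuum and peptide dissolved in 20 mM Tris pH 7.40. hIAPP was held at 37 μM, alone or with animal IAPP at 37 μM (1:1). Incubation: 37°C, 200 rpm, 40 min. Samples were spotted on fresh mica for 5 min, water-washed, dried, and imaged by AC-mode AFM without flattening.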"}, "RIN-m cells [2]": {"tested_on": "RIN-m cells", "assay": "LDH cytotoxicity assay", "type": "cell-based", "settings": "48 h at 37°C; for LDH release / plasma membrane damage, peptide alone: 12.8 μM IAPP alone; for LDH cytotoxicity of hIAPP mixed with animal IAPP: 12.8 μM hIAPP + 12.8 μM animal IAPP (1:1)", "summary_of_the_method": "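RIN-m cells were plated overnight and refed with RPMI-1640 + 10% FBS. HFIP-dried IAPPs were resuspended in the same medium by scraping and 30 s vortexing. Each IAPP was added at 12.8 μM, or hIAPP + animal IAPP 1:1, for 48 h at 37°C, 5% CO2. Spontaneous (water) and maximum (lysis buffer) release wells ran 45 min. Supernatant reaction: 30 min RT dark, then stop. A450/A620; % cytotoxicity by kit equation.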"}, "RIN-m cells [3]": {"tested_on": "RIN-m cells", "assay": "Cell morphology imaging", "type": "cell-based", "settings": "for RIN-m cell morphology, peptide alone: 12.8 μM IAPP alone (absence of hIAPP for animal variants); for RIN-m cell morphology, hIAPP mixed with animal IAPP: 12.8 μM hIAPP + animal IAPP, 1:1 ratio"}, "[4]": {"settings": "patients with type 1 diabetes taking hIAPP mimetic supplements; cited from earlier work"}, "[5]": {"settings": "cited from earlier work"}, "[6]": {"tested_on": "hIAPP aggregation / fibril formation", "settings": "cited from earlier work"}},
  "note": "Ends that are not written are not given here.",
  "data": [
    {"substance": "Human Islet Amyloid Polypeptide (KCNTATCATQRLANFLVHSSNNFGAILSSTNVGSNTY; Islet amyloid polypeptide; UniProt P10997 34-70, looked up) [hIAPP, reference compound]", "values": [
      {"measurement": "fibril formation of the peptide alone (AFM)", "setting": "[1]", "result": "forms high-density plaques of fibrils"},
      {"measurement": "LDH release / plasma membrane damage, peptide alone", "setting": "RIN-m cells [2]", "result": "increased the release of LDH into the media"},
      {"measurement": "RIN-m cell morphology, peptide alone", "setting": "RIN-m cells [3]", "result": "changes in cellular shape, formation of granular nuclear structures, and detachment of numerous cells from the plate surface"}
    ]},
    {"substance": "cat IAPP: synthetic naturally occurring cat variant of IAPP (KCNTATCATQRLANFLIRSSNNLGAILSPTNVGSNTY; ends and bridges not checked; cysteine pairing not given here; UniProt P12967 34-70, looked up)", "values": [
      {"measurement": "LDH release / plasma membrane damage, peptide alone", "setting": "RIN-m cells [2]", "result": "some damage to the plasma membrane of the cells, but much less compared to hIAPP"},
      {"measurement": "LDH cytotoxicity of hIAPP mixed with animal IAPP", "setting": "RIN-m cells [2]", "result": "decreased the toxicity of hIAPP and reduced the amount of damage to the plasma membrane"},
      {"measurement": "RIN-m cell morphology, peptide alone", "setting": "RIN-m cells [3]", "result": "some rounding of cells and detaching from the plate"},
      {"measurement": "RIN-m cell morphology, hIAPP mixed with animal IAPP", "setting": "RIN-m cells [3]", "result": "cells looking better than cells incubated with hIAPP alone"}
    ]},
    {"substance": "pramlintide", "values": [
      {"measurement": "average weight loss", "setting": "[4]", "result": "about 2 kg"}
    ]},
    {"substance": "rat IAPP: synthetic naturally occurring rat variant of IAPP, non-amyloidogenic", "values": [
      {"measurement": "independent aggregation, fibril formation and toxicity to living cells", "setting": "[5]", "result": "does not independently aggregate, form fibrils, or show toxicity to living cells"},
      {"measurement": "inhibition of hIAPP aggregation (literature)", "setting": "[6]", "result": "modest inhibitors of hIAPP aggregation"},
      {"measurement": "LDH release / plasma membrane damage, peptide alone", "setting": "RIN-m cells [2]", "result": "very little effect on the cellular plasma membrane"},
      {"measurement": "LDH cytotoxicity of hIAPP mixed with animal IAPP", "setting": "RIN-m cells [2]", "result": "increased the amount of cytotoxicity in the cell"},
      {"measurement": "RIN-m cell morphology, peptide alone", "setting": "RIN-m cells [3]", "result": "did not cause significant changes to RIN-m morphology"},
      {"measurement": "RIN-m cell morphology, hIAPP mixed with animal IAPP", "setting": "RIN-m cells [3]", "result": "many cells with a round shape and detached from the plate"}
    ]}
  ]
}
